From ChEMBL document CHEMBL1141699, “Design, synthesis, and antibacterial activities of novel 3,6-bicyclolide oximes: length optimization and zero carbon linker oximes” (2008)
In brackets after ≈: the same amount, converted by molar mass.

How the values were obtained:
Assay type in all cases: functional
Haemophilus influenzae [1] = experiment: Antibacterial activity against ampicillin-susceptible Haemophilus influenzae by broth-microdilution method
Streptococcus pyogenes [2] = experiment: Antibacterial activity against efflux-resistant Streptococcus pyogenes 1323 expressing mefA by broth-microdilution method
Procedure, shortened: (§1)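 MIC (µg/ml) by broth microdilution following CLSI standards.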

Streptococcus pyogenes [3] = experiment: Antibacterial activity against MLSB-resistant Streptococcus pyogenes 2912 expressing ermA by broth-microdilution method; procedure, shortened: as §1
Staphylococcus aureus [4] = experiment: Antibacterial activity against MLSB-resistant Staphylococcus aureus 27660 expressing ermA by broth-microdilution method; procedure, shortened: as §1
Moraxella catarrhalis = experiment: Antibacterial activity against Moraxella catarrhalis by broth-microdilution method
Procedure, shortened: (§2)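 MICs were determined by broth microdilution following CLSI standards and reported in µg/ml.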

Staphylococcus aureus [5] = experiment: Antibacterial activity against erythromycin-susceptible Staphylococcus aureus 29213 by broth-microdilution method; details: ATCC29213; procedure, shortened: as §1
Streptococcus pyogenes [6] = experiment: Antibacterial activity against erythromycin-susceptible Streptococcus pyogenes 19615 by broth-microdilution method; procedure, shortened: as §2
Streptococcus pneumoniae [7] = experiment: Antibacterial activity against MLSB-resistant Streptococcus pneumoniae 700906 expressing erm by broth-microdilution method; procedure, shortened: as §1
Staphylococcus aureus [8] = experiment: Antibacterial activity against methicillin-resistant Staphylococcus aureus 33591 by broth-microdilution method; procedure, shortened: as §1
Streptococcus pneumoniae [9] = experiment: Antibacterial activity against erythromycin-susceptible Streptococcus pneumoniae 49619 by broth-microdilution method; procedure, shortened: as §1
Haemophilus influenzae [10] = experiment: Antibacterial activity against ampicillin-resistant Haemophilus influenzae 33929 expressing beta-lactamase by broth-microdilution method; procedure, shortened: as §1
Streptococcus pneumoniae [11] = experiment: Antibacterial activity against efflux-resistant Streptococcus pneumoniae 7701 expressing mefA by broth-microdilution method; procedure, shortened: as §1

| SMILES | MIC (Haemophilus influenzae [1]) [µg/mL] | MIC (Streptococcus pyogenes [2]) [µg/mL] | MIC (Streptococcus pyogenes [3]) [µg/mL] | MIC (Staphylococcus aureus [4]) [µg/mL] | MIC (Moraxella catarrhalis) [µg/mL] | MIC (Staphylococcus aureus [5]) [µg/mL] | MIC (Streptococcus pyogenes [6]) [µg/mL] | MIC (Streptococcus pneumoniae [7]) [µg/mL] | MIC (Staphylococcus aureus [8]) [µg/mL] | MIC (Streptococcus pneumoniae [9]) [µg/mL] | MIC (Haemophilus influenzae [10]) [µg/mL] | MIC (Streptococcus pneumoniae [11]) [µg/mL] |
| --- | --- | --- | --- | --- | --- | --- | --- | --- | --- | --- | --- | --- |
| CC[C@H]1OC(=O)[C@H](C)[C@H]2OC/C(=N\Oc3cccc(-c4ccccc4)c3)CCO[C@](C)(C[C@@H](C)C(=O)[C@H](C)[C@H]3NC(=O)O[C@@]31C)[C@H](O[C@@H]1O[C@H](C)C[C@H](N(C)C)[C@H]1O)[C@H]2C | 4 (≈ 4.78 µM) | 0.125 (≈ 0.15 µM) | 4 (≈ 4.78 µM) | 0.125 (≈ 0.15 µM) | 0.125 (≈ 0.15 µM) | 0.125 (≈ 0.15 µM) | ≤ 0.06 | 2 (≈ 2.39 µM) | 4 (≈ 4.78 µM) | ≤ 0.06 | 4 (≈ 4.78 µM) |  |
| CC[C@H]1OC(=O)[C@H](C)[C@H]2OC/C(=N\Oc3cccc(Cl)c3)CCO[C@](C)(C[C@@H](C)C(=O)[C@H](C)[C@H]3NC(=O)O[C@@]31C)[C@H](O[C@@H]1O[C@H](C)C[C@H](N(C)C)[C@H]1O)[C@H]2C | 2 (≈ 2.52 µM) |  | 1 (≈ 1.26 µM) | ≤ 0.06 | ≤ 0.06 | ≤ 0.06 | ≤ 0.06 | 8 (≈ 10.1 µM) | 32 (≈ 40.3 µM) | ≤ 0.06 | 2 (≈ 2.52 µM) |  |
| CC[C@H]1OC(=O)[C@H](C)[C@H]2OC/C(=N\OCCc3ccccc3)CCO[C@](C)(C[C@@H](C)C(=O)[C@H](C)[C@H]3NC(=O)O[C@@]31C)[C@H](O[C@@H]1O[C@H](C)C[C@H](N(C)C)[C@H]1O)[C@H]2C | 2 (≈ 2.54 µM) | 0.125 (≈ 0.159 µM) | 8 (≈ 10.2 µM) | 0.125 (≈ 0.159 µM) | ≤ 0.06 | 0.125 (≈ 0.159 µM) | ≤ 0.06 | 16 (≈ 20.3 µM) | > 64 | ≤ 0.06 | 2 (≈ 2.54 µM) |  |
| CC[C@H]1OC(=O)[C@H](C)[C@H]2OC/C(=N\Oc3cccnc3)CCO[C@](C)(C[C@@H](C)C(=O)[C@H](C)[C@H]3NC(=O)O[C@@]31C)[C@H](O[C@@H]1O[C@H](C)C[C@H](N(C)C)[C@H]1O)[C@H]2C | 1 (≈ 1.31 µM) | 0.25 (≈ 0.329 µM) | 4 (≈ 5.26 µM) | 0.125 (≈ 0.164 µM) | ≤ 0.06 | 0.125 (≈ 0.164 µM) | ≤ 0.06 | 16 (≈ 21 µM) | > 64 | 0.125 (≈ 0.164 µM) | 1 (≈ 1.31 µM) | 0.125 (≈ 0.164 µM) |
| CC[C@H]1OC(=O)[C@H](C)[C@H]2OC/C(=N\Oc3ccccc3-c3ccccc3)CCO[C@](C)(C[C@@H](C)C(=O)[C@H](C)[C@H]3NC(=O)O[C@@]31C)[C@H](O[C@@H]1O[C@H](C)C[C@H](N(C)C)[C@H]1O)[C@H]2C | 8 (≈ 9.57 µM) | 0.5 (≈ 0.598 µM) | 16 (≈ 19.1 µM) | 0.5 (≈ 0.598 µM) | 0.5 (≈ 0.598 µM) | 0.5 (≈ 0.598 µM) | ≤ 0.06 | 16 (≈ 19.1 µM) | 16 (≈ 19.1 µM) | ≤ 0.06 | 8 (≈ 9.57 µM) | 0.5 (≈ 0.598 µM) |
| CC[C@H]1OC(=O)[C@H](C)[C@H]2OC/C(=N\Oc3ccc(Cl)cc3)CCO[C@](C)(C[C@@H](C)C(=O)[C@H](C)[C@H]3NC(=O)O[C@@]31C)[C@H](O[C@@H]1O[C@H](C)C[C@H](N(C)C)[C@H]1O)[C@H]2C | 4 (≈ 5.04 µM) |  | 2 (≈ 2.52 µM) | ≤ 0.06 | ≤ 0.06 | ≤ 0.06 | ≤ 0.06 | 16 (≈ 20.1 µM) | > 64 | ≤ 0.06 | 4 (≈ 5.04 µM) |  |
| CC[C@H]1OC(=O)[C@H](C)[C@H]2OC/C(=N/OCc3ccccc3)CCO[C@](C)(C[C@@H](C)C(=O)[C@H](C)[C@H]3NC(=O)O[C@@]31C)[C@H](O[C@@H]1O[C@H](C)C[C@H](N(C)C)[C@H]1O)[C@H]2C | 8 (≈ 10.3 µM) | 0.25 (≈ 0.323 µM) | 64 (≈ 82.7 µM) | 0.5 (≈ 0.646 µM) | 0.125 (≈ 0.162 µM) | 0.5 (≈ 0.646 µM) | ≤ 0.06 | > 64 | > 64 | ≤ 0.06 | 16 (≈ 20.7 µM) | 0.125 (≈ 0.162 µM) |
| CC[C@H]1OC(=O)[C@H](C)[C@@H](O[C@H]2C[C@@](C)(OC)[C@@H](O)[C@H](C)O2)[C@H](C)[C@@H](O[C@@H]2O[C@H](C)C[C@H](N(C)C)[C@H]2O)[C@](C)(O)C[C@@H](C)C(=O)[C@H](C)[C@@H](O)[C@]1(C)O [ERYTHROMYCIN] | 4 (≈ 5.45 µM) | 16 (≈ 21.8 µM) | > 64 | > 64 | 0.13 (≈ 0.177 µM) | 0.5 (≈ 0.681 µM) | 0.015 (≈ 0.0204 µM) | > 64 | > 64 | ≤ 0.06 | 4 (≈ 5.45 µM) | 4 (≈ 5.45 µM) |
